Wee1 stabilizer: blocks degradation of human Wee1 kinase. HeLa Luc-Wee1K328M stability, luciferase luminescence; 100% = proteasome inhibitor MG132 effect. reporter increase, % at 5 µM. P30291. actives 1.2% (n = 220,000);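 active = activation above the mean of all tested compounds plus 3 SD, set per screening run, cut at about 8.8% in these data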;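 note: cells exposed to compound for 20 h before luminescence read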
Hsp70 act: switches on Hsp70 transcription; AID 1203; activation, % at 10 µM; actives 0.04% (n = 200,000); HeLa Hsp70 promoter luciferase reporter, luminescence; scaled: vehicle 0, proteasome-inhibitor control 100%;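 active = activation above the mean across all tested compounds plus 3 SD, cutoff set per campaign, cut at about 5.5% in these data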
Mdm2 ligase inh: blocks human Mdm2 ubiquitin ligase activity | signal enhancement, % at 5 µM | cell-based MDM2 ubiquitination luciferase reporter, 2 h; 0 = plate control, 100 = twice control, blank-subtracted | actives 0.11% (n = 210,000);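 active = signal enhancement of 30% or more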;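 note: luminescence tracks abundance of the self-degrading MDM2-luciferase fusion protein; higher signal means inhibition of MDM2 E3 ligase activity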
Target sequence (Q00987 whole entry, looked up, the tested form may be a part): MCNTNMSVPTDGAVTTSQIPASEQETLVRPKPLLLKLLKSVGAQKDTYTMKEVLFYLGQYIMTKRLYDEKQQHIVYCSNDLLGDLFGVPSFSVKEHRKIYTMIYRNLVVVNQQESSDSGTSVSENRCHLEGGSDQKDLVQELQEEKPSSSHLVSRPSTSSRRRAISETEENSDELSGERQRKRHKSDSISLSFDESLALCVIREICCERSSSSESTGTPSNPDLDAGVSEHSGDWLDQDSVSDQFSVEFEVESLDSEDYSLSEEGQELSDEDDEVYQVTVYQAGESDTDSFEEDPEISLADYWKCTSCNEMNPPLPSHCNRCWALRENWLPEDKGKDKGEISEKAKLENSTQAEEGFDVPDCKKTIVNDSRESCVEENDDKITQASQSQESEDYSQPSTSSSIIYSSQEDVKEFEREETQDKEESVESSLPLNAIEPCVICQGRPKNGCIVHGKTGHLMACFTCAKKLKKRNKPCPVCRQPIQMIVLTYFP
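Test system: mammalian cells stably expressing self-ubiquitinating, self-degrading MDM2 E3–luciferase fusion; Amount: 2000 cells in each well; Medium: DMEM; Schedule: 4 h settle plus 2 h compound, 37 °C; Technique: SteadyLite luciferase luminescence after 15 min room-temperature reagent incubation; Benchmarks: plate control and blank wells.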
Pf gametocyte: inhibitors of late stage P. falciparum gametocyte viability; P. falciparum stage V gametocytes, ATP luminescence, 24 h; inhibition, % at 10.9 µM; actives 0.065% (n = 150,000); AID 743093;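 active = inhibition above the mean plus 3 SD of compounds within the control limits, set per campaign, cut at about 38% in these data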
Of the large screens only hits and unclear results are named; the others gave an inactive call; ! = a repeat was not active. Compounds with a hit are over-represented: about 1.3% of the library has one in this group of screens.

NS(=O)(=O)OCc1ccc(C(F)(F)F)cc1	none (no result: Wee1 stabilizer, Hsp70 act, Mdm2 ligase inh)
O=C(c1ccc(COc2ccccc2Br)o1)N1N=C(C(F)F)CC1(O)C(F)F (centres undefined)	Pf gametocyte 49
NS(=O)(=O)c1cccc(NC(=O)COC(=O)c2cc(Cl)ccc2[N+](=O)[O-])c1	none (no result: Hsp70 act, Mdm2 ligase inh)
CC(C)Cc1nnc(NC(=O)c2cc(-c3ccncc3)nc3ccccc23)s1	Wee1 stabilizer 9.2 (no result: Hsp70 act)
O=C(O/N=C(\c1ccccc1)c1ccncc1)c1ccccc1Cl	Wee1 stabilizer 9.6
COC(=O)c1sccc1NC(=O)CC1C(=O)NCCN1C(=O)Nc1cc(Cl)ccc1OC (centres undefined)	Wee1 stabilizer 8.9 (no result: Hsp70 act)
Cc1cc(C)n(-c2ccc(C(=O)Nc3nc4ccccc4s3)cc2)n1	none (no result: Pf gametocyte)
COc1ccc(-c2cn(Cc3ccc(C(=O)NCc4ccc(C)cc4)cc3)c(C(C)N)n2)cc1 (centres undefined)	none (no result: Wee1 stabilizer, Hsp70 act, Mdm2 ligase inh)
CCCCNC(=O)CCn1c(=O)c2ccccc2n(Cc2ccc(Cl)cc2)c1=O	none
COc1cc(Nc2ccc(S(N)(=O)=O)cc2)c([N+](=O)[O-])nc1[N+](=O)[O-]	none (no result: Wee1 stabilizer, Hsp70 act, Mdm2 ligase inh)
CC[C@@H]1CC=C[C@H]2[C@H]1C(=O)N(Cc1ccccc1)[C@H]2c1ccc(OC)c(Cl)c1	none (no result: Wee1 stabilizer, Hsp70 act, Pf gametocyte)
COc1cc2c(cc1OC)CN(C(=O)c1ccc(OC)c([N+](=O)[O-])c1)CC2	none (no result: Hsp70 act)
Nc1ccc(C(=O)Nc2nc3ccccc3s2)cc1	Wee1 stabilizer 8.9 (no result: Pf gametocyte)
CCOc1ccc(NC(=O)CN(C)S(=O)(=O)c2cnc[nH]2)cc1	Mdm2 ligase inh 32.1 (no result: Pf gametocyte)
Cc1ccc(N=Nc2c(=O)[nH]n3c(C)cc(C)nc23)cc1	Wee1 stabilizer 11 (no result: Pf gametocyte)
COCCNC(=O)Cn1cc(C(=S)N2CCOCC2)c2ccccc21	Wee1 stabilizer 9.8
O=C1c2ccccc2/C(=C\c2ccc(Br)s2)N1c1ccccc1	none (no result: Wee1 stabilizer, Hsp70 act, Mdm2 ligase inh)
Cc1c(C(=O)C(=O)NCCCn2ccnc2)c2ccccc2n1C	none
S=C(NCc1ccccc1)NCc1ccc2c(c1)OCO2	Wee1 stabilizer 8.9
CCCc1ccc(C(=O)NNc2ccccc2F)cc1	Wee1 stabilizer 9.3 (no result: Hsp70 act)
COc1cc(/C=N/Nc2ccc(C(F)(F)F)cn2)ccc1O	none
O=S(=O)(Nc1nc2cc3c(cc2nc1Cl)OCCO3)c1ccccc1	none
COC(=O)c1cc(NS(=O)(=O)c2ccc(C)c3ccccc23)ccc1N1CCOCC1	Wee1 stabilizer 9.0 (no result: Hsp70 act)
COc1ccc(CNC(=O)CSCc2ccccc2Cl)cc1	none (no result: Pf gametocyte)
NC(=O)c1cc2c3ccccc3ccn2c1-c1ccccc1	none (no result: Hsp70 act, Mdm2 ligase inh, Pf gametocyte)
CC(=O)Cc1nsc(Nc2ccc(C)cc2)n1	Mdm2 ligase inh 38
NS(=O)(=O)c1ccc(NC(=O)COC(=O)c2ccc(Cl)cc2[N+](=O)[O-])cc1	Wee1 stabilizer 11 (no result: Hsp70 act)
C/C(=N/NC(=O)c1cccs1)c1c(C)[nH]n(-c2nc3ccccc3s2)c1=O	Pf gametocyte 56
Cc1nc2cc(-c3ccc(Cl)cc3)nn2c(NCCN(C)C)c1C	none
Cc1ccc(OCC(O)CNC2CCCC2)cc1C (centres undefined)	none (no result: Wee1 stabilizer, Hsp70 act, Mdm2 ligase inh)
CC(=O)N(/C=C1\SC(=S)N(c2ccccc2)C1=O)c1ccccc1	Wee1 stabilizer 10 (no result: Hsp70 act)
Cc1c(C(=O)NCCc2ccccc2)oc2ccc(S(=O)(=O)N3CCC4(CC3)OCCO4)cc12	Wee1 stabilizer 9.5 (no result: Pf gametocyte)
O=C(COc1ccccc1)Nc1cccc2c1CCCC2	none (no result: Pf gametocyte)
Cc1nc2ccccn2c1C(=O)CSc1ccccc1	none
Cc1ccc2nc(N3CC(=O)Nc4ccccc43)nc(-c3ccccc3)c2c1	Wee1 stabilizer 9.6
O=c1[nH]c(CN2CCN(c3ccc(O)cc3)CC2)nc2scc(-c3ccc(Cl)cc3)c12	none
CCCCNC(=S)N/N=C/C1=CCC2CC1C2(C)C (centres undefined)	Wee1 stabilizer 8.9 (no result: Pf gametocyte)
CN(C)S(=O)(=O)c1ccc(-c2csc(N/N=C/c3ccc(O)cc3)n2)cc1	none (no result: Hsp70 act)
COc1ccc(C)cc1NC(=O)c1cc2c(CO)cnc(C)c2oc1=N	Wee1 stabilizer 9.2 (no result: Mdm2 ligase inh, Pf gametocyte)
Cc1nn(Cc2ccccc2Cl)c(Cl)c1C(=O)NCCc1ccccc1	Wee1 stabilizer 10.2
COc1cc(OC)cc(C(=O)Nc2ccc(NC(=O)c3ccco3)c(Cl)c2)c1	Wee1 stabilizer 9.7
Cc1cc(C)cc(NC(=O)c2sc3nc(C)cc(C)c3c2N)c1	none (no result: Wee1 stabilizer, Hsp70 act, Mdm2 ligase inh)
CCCn1c(=S)[nH]c2cc(C(=O)N3CCc4ccccc4C3)ccc2c1=O	Pf gametocyte 47
Cc1noc(NC(=O)c2c(-c3c(Cl)cccc3Cl)noc2C)c1[N+](=O)[O-]	Wee1 stabilizer 8.9 (no result: Hsp70 act)
CC(C)Cc1nnc(NC(=O)c2cc(-c3ccccc3)nc3ccccc23)s1	none

Compound activity (PubChem)
